Activity calls are given as the source filed them. No cut-off for these calls is given here.
What was measured:
[1] = Clearance in mouse at 1 mg/kg, iv administered as single dose after 24 hrs by liquid chromatography-mass spectroscopy; type: ADME, organism-based; parameters: dose 1 mg/kg, route intravenous; details: in vivo
Procedure, shortened: (§1)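 Single intravenous dose of 1 mg/kg. Plasma was sampled at serial times over 24 h and measured by LC-MS/MS. Clearance was derived by pharmacokinetic analysis.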

[2] = test system: Human immunodeficiency virus 1; assay: Antiviral activity against HIV1 isolate 05-121798 assessed as inhibition of viral replication after 7 days by scintillation counting; type: functional, organism-based; details: Human immunodeficiency virus 1, isolate 05-121798, 168 h
[3] = test system: HOS; assay: Cytotoxicity against human HOS cells infected with HIV1 3B after 72 hrs by celltiter glow assay; type: cell-based
[4] = test system: Human immunodeficiency virus 1; assay: Antiviral activity against HIV1 JRCSF assessed as inhibition of viral replication by cell-based assay; type: functional; details: JRCSF ISOLATE
[5] = Oral bioavailability in mouse at 3 mg/kg administered as single dose after 24 hrs by liquid chromatography-mass spectroscopy; type: ADME, organism-based; details: in vivo
[6] = test system: Human immunodeficiency virus 1; assay: Antiviral activity against HIV1 isolate 05-121779 assessed as inhibition of viral replication after 7 days by scintillation counting; type: functional, organism-based; details: Human immunodeficiency virus 1, isolate 05-121779, 168 h
[7] = test system: Human immunodeficiency virus 1; assay: Antiviral activity against HIV1 isolate 05-121772 assessed as inhibition of viral replication after 7 days by scintillation counting; type: functional, organism-based; details: Human immunodeficiency virus 1, isolate 05-121772, 168 h
[8] = test system: Human immunodeficiency virus 1; assay: Antiviral activity against HIV1 isolate 05-121781 assessed as inhibition of viral replication after 7 days by scintillation counting; type: functional, organism-based; details: Human immunodeficiency virus 1, isolate 05-121781, 168 h
[9] = test system: Human immunodeficiency virus 1; assay: Antiviral activity against HIV1 3B infected in human HOS cells after 72 hrs by luminescence assay in presence of 1 mg/ml alpha-acid glycoprotein; type: functional, organism-based; details: Human immunodeficiency virus 1, 3B
[10] = test system: HEK293; assay: Cytotoxicity against HEK293 cells after 24 hrs by MTS assay; type: cell-based; details: Homo sapiens, HEK293, 24 h
Procedure, shortened: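 Viability in the cell-cell fusion format (BacMam-transduced HEK-293 cells mixed with HOS cells). Compound was added to the cell mix, and viability was read after 24 h with MTS dye.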

[11] = test system: Human immunodeficiency virus 1; assay: Antiviral activity against HIV1 isolate 05-121787 assessed as inhibition of viral replication after 7 days by scintillation counting; type: functional, organism-based; details: Human immunodeficiency virus 1, isolate 05-121787, 168 h
[12] = Volume of distribution at steady state in mouse at 1 mg/kg, iv administered as single dose after 24 hrs by liquid chromatography-mass spectroscopy; type: ADME, organism-based; parameters: dose 1 mg/kg, route intravenous; details: in vivo, read-out: Vdss
[13] = Volume of distribution at steady state in rat at 1 mg/kg, iv administered as single dose after 24 hrs by liquid chromatography-mass spectroscopy; type: ADME, organism-based; parameters: dose 1 mg/kg, route intravenous; details: in vivo, read-out: Vdss
[14] = test system: Human immunodeficiency virus 1; assay: Antiviral activity against HIV1 isolate 05-121792 assessed as inhibition of viral replication after 7 days by scintillation counting; type: functional, organism-based; details: Human immunodeficiency virus 1, isolate 05-121792, 168 h
[15] = target: C-X-C chemokine receptor type 4 (Homo sapiens) (UniProt P61073); assay: Antagonist activity at human CXCR4 expressed in HEK293 cells assessed as inhibition of SDF1-induced increase in intracellular calcium level treated 15 mins before agonist challenge measured after 1 hr by FLIPR assay relative to control; type: functional, cell-based
Sequence of C-X-C chemokine receptor type 4 (Homo sapiens) (P61073 whole entry): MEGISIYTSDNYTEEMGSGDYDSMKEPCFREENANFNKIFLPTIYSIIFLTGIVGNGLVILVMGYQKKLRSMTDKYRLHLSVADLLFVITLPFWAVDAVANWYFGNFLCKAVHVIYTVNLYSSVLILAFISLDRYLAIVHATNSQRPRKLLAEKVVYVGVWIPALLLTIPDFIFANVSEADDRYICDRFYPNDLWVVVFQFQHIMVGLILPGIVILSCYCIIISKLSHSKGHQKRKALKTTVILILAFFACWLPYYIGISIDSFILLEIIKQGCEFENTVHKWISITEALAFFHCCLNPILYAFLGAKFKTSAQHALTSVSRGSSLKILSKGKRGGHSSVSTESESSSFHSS
Procedure, shortened: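 HEK-293 cells transiently transduced by BacMam with CXCR4 (MOI 50) and chimeric Gqi5 (MOI 12.5), plated 40,000 per well, left 24 h at 37°C for expression. Cells then loaded with calcium dye in DMEM/F-12 containing 2.5 mM probenecid and 0.1% BSA for 1 h at 37°C. Intracellular calcium read by FLIPR. For antagonism, compound was added 15 min before SDF-1, used at an EC80 concentration.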

[16] = test system: Human immunodeficiency virus 1; assay: Antiviral activity against HIV1 3B infected in human HOS cells after 72 hrs by luminescence assay in presence of 45 mg/ml human serum albumin; type: functional, organism-based; details: Human immunodeficiency virus 1, 3B
Procedure, shortened: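 HOS LTR-luciferase viral assay (1 h compound pre-incubation, virus plus compound, 72 h, 37°C, luminescence) run with human serum albumin (45 mg/ml) with or without α-acid glycoprotein (1 mg/ml). Protein-free IC50 served as baseline for fold shift.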

[17] = target: Voltage-gated inwardly rectifying potassium channel KCNH2 (Homo sapiens, UniProt Q12809); assay: Inhibition of human ERG up to 10 uM
Sequence of Voltage-gated inwardly rectifying potassium channel KCNH2 (Q12809 whole entry): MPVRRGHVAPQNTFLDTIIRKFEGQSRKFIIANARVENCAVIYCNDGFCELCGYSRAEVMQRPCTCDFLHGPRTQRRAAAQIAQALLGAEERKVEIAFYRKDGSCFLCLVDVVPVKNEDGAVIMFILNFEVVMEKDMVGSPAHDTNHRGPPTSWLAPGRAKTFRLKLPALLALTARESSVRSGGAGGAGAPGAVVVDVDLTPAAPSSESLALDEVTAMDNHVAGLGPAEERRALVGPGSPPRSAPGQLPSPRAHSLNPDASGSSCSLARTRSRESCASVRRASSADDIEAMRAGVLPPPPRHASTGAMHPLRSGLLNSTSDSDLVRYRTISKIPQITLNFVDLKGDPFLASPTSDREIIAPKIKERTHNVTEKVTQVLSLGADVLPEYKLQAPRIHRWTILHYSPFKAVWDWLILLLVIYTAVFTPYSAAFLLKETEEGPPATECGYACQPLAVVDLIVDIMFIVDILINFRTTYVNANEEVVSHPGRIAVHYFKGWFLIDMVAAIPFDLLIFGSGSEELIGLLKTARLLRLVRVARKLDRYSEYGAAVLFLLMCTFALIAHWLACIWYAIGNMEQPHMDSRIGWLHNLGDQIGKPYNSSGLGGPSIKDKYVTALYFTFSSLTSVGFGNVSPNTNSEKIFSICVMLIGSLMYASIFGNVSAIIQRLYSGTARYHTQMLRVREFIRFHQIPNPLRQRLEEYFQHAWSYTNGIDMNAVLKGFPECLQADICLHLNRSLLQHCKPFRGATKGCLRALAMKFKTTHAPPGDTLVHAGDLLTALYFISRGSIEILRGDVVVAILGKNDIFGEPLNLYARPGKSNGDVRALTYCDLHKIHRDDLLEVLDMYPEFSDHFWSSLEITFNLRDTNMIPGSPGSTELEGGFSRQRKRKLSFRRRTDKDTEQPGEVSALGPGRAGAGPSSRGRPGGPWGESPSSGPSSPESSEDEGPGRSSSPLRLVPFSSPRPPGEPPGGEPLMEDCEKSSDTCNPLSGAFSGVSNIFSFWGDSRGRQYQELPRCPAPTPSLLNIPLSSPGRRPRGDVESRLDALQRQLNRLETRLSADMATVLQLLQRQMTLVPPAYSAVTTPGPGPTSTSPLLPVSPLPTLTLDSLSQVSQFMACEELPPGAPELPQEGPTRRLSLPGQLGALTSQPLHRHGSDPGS

[18] = Oral bioavailability in dog at 3 mg/kg administered as single dose after 24 hrs by liquid chromatography-mass spectroscopy; type: ADME, organism-based, Canis lupus familiaris; details: in vivo
[19] = target: C-X-C chemokine receptor type 4 (Homo sapiens) (UniProt P61073); assay: Antagonist activity at human CXCR4 expressed in HEK293 cells assessed as inhibition of SDF1-induced increase in intracellular calcium level treated 15 mins before agonist challenge measured after 1 hr by FLIPR assay; type: functional, cell-based
[20] = test system: Human immunodeficiency virus 1; assay: Antiviral activity against HIV1 isolate 05-121784 assessed as inhibition of viral replication after 7 days by scintillation counting; type: functional, organism-based; details: Human immunodeficiency virus 1, isolate 05-121784, 168 h
[21] = Clearance in monkey at 1 mg/kg, iv administered as single dose after 24 hrs by liquid chromatography-mass spectroscopy; type: ADME, organism-based, Macaca mulatta; parameters: dose 1 mg/kg, route intravenous; details: rhesus monkey, in vivo; procedure, shortened: as §1
[22] = target: C-X-C chemokine receptor type 4 (Homo sapiens) (UniProt P61073); assay: Agonist activity at human CXCR4 expressed in HEK293 cells assessed as effect intracellular calcium level after 1 hr by FLIPR assay; type: functional, cell-based
[23] = target: T1, Cytochrome P450 1A2 (Homo sapiens, UniProt P05177); assay: Inhibition of CYP1A2 up to 30 uM; type: ADME
T1 sequence (P05177 whole entry): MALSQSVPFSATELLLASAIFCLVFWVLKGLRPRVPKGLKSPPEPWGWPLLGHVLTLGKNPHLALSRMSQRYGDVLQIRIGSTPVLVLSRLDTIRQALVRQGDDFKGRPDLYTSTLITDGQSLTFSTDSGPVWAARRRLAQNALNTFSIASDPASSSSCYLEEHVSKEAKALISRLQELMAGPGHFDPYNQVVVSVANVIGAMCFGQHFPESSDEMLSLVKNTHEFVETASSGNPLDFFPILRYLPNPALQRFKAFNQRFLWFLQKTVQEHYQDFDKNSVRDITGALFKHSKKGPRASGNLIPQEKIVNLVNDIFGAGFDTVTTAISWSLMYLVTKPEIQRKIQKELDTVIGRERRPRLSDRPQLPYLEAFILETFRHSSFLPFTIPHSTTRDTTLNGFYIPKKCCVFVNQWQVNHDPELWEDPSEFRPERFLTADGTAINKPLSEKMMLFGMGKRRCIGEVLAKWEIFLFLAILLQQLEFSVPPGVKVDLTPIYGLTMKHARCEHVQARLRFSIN

[24] = test system: Human immunodeficiency virus 1; assay: Antiviral activity against HIV1 isolate 05-121797 assessed as inhibition of viral replication after 7 days by scintillation counting; type: functional, organism-based; details: Human immunodeficiency virus 1, isolate 05-121797, 168 h
[25] = Clearance in dog at 1 mg/kg, iv administered as single dose after 24 hrs by liquid chromatography-mass spectroscopy; type: ADME, organism-based, Canis lupus familiaris; parameters: dose 1 mg/kg, route intravenous; details: in vivo; procedure, shortened: as §1
[26] = Volume of distribution at steady state in monkey at 1 mg/kg, iv administered as single dose after 24 hrs by liquid chromatography-mass spectroscopy; type: ADME, organism-based, Macaca mulatta; parameters: dose 1 mg/kg, route intravenous; details: rhesus monkey, in vivo, read-out: Vdss
[27] = test system: PBMC; assay: Cytotoxicity against human PBMC infected with HIV1 3B after 96 hrs by celltiter glow assay

CN1CCN(c2cccc3nc(CN(C)[C@H]4CCCc5cccnc54)c(CO)n23)CC1
clearance [1]: 15.9 mL/min/kg
IC50 [2]: 1 nM
IC50 [3]: > 1000 nM
inhibition [4]: inactive
bioavailability [5]: 10%
IC50 [6]: 1 nM
IC50 [7]: 1 nM
IC50 [8]: 1 nM
IC50 [9]: 2.87 nM
IC50 [10]: > 1000 nM
IC50 [11]: 1 nM
Vd [12]: 4.2 L/kg
Vd [13]: 2.1 L/kg
IC50 [14]: 1 nM
inhibition [15]: 110%
IC50 [16]: 2.01 nM
inhibition (INH) [17]: Not Active
bioavailability [18]: 21%
Activity [19]: Dose-dependent effect
IC50 [20]: 1 nM
clearance [21]: 5.8 mL/min/kg
Activity [22]: inactive
inhibition (INH) [23]: Not Active
IC50 [24]: 1 nM
clearance [25]: 5.5 mL/min/kg
Vd [26]: 5.9 L/kg
IC50 [27]: > 1000 nM

From ChEMBL document CHEMBL1240366, “Blockade of X4-tropic HIV-1 cellular entry by GSK812397, a potent noncompetitive CXCR4 receptor antagonist” (Antimicrob Agents Chemother, 2010)
